Screens from PubChem BioAssay.
EBV gp42 inh = Epstein-Barr virus gp42 inhibitors, primary screen, biochemical, uHTS, fluorescence polarization | Glycoprotein 42 (Epstein-Barr virus (strain AG876)), Q1HVG2 | Fluorescence polarization binding assay, mP read-out | inhibition, % (tested at 21.74 µM) | 220,000 compounds, 0.42% hits | AID 1085, 2008; in the data active means inhibition above about 50%
Target sequence (Q1HVG2 whole entry, looked up): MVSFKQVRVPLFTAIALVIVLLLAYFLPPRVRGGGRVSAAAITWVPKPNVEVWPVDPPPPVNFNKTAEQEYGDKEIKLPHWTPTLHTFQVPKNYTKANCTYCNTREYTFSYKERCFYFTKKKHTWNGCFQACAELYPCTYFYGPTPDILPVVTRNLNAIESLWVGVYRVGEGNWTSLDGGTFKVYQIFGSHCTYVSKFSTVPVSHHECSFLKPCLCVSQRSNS
Runt-CBFb FRET = inhibitors of RUNX1 Runt–CBFb binding, primary screen, biochemical, FRET, Cerulean-Runt, Venus-CBFb, uHTS; Cerulean-Runt/Venus-CBFb FRET ratio 530/480, 1 h; inhibition, % at 20 µM; 220,000 compounds, 0.46% hits; AID 1496, 2009;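 active means inhibition over about 50% at 20 µM in the single-dose screen, limit read from the data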;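 further: 0% = DMSO wells and 100% = excess unlabeled CBFb competitor control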
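Assay system: Cerulean-Runt domain / Medium: Tris 50 mM pH 7.5, KCl, K2SO4, 0.01% BSA / Timing: protein complex preformed 1 h, compound exposure 1 h, room temperature, dark / Measured by: FRET, excitation 422 nm, emission at 530 and 480 nm / Evaluation: loss of energy transfer signal / Control set: 5 µM unlabeled CBFb as full-inhibition high control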
Runt-SMMHC FRET = inhibitors of RUNX1 Runt–CBFb-SMMHC binding, primary screen, biochemical, FRET, Cerulean-Runt, Venus-CBFb-SMMHC, uHTS; Runt-related transcription factor 1 (Homo sapiens) + Core-binding factor subunit beta …; Cerulean-Runt/Venus-CBFb-SMMHC FRET ratio 530/480, 1 h; inhibition, % at 20 µM; 220,000 compounds, 0.74% hits; AID 1434, 2008;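 active means mean inhibition across duplicate retests at 20 µM reaching about 50%, limit read from the data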;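 further: 0% = DMSO wells and 100% = wells with excess untagged CBFb-SMMHC; inhibitors lower the FRET ratio by blocking Runt binding to CBFb-SMMHC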
RanGTP-Imp inh = inhibitors of RanGTP-importin-beta interaction, primary screen, biochemical, FRET, CFP-Ran, YFP-importin-beta, homogeneous. Ran GTPase (GTP-bound) - importin-beta complex. cell-free CFP-Ran/YFP-importin-beta FRET ratio. inhibition, % (no concentration beside the values). 300,000 compounds, 1.1% hits. AID 2216, 2009;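 active means more than half of the replicate wells show a fall in the fluorescence ratio signal beyond about 16%, limit read from the data, passing the limit was not always enough; inconclusive means exactly half of the replicate wells pass the set limit; inactive means fewer than half of replicates pass the limit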;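 further: 0% = DMSO wells and 100% = Ran loaded with GDP instead of GTP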
LANA-H2B inh = blockers of LANA interaction with H2A/H2B – biochemical, FP readout, HTS, primary screen; Protein LANA1 (Human herpesvirus 8 type P (isolate GK18)), Q9QR71; cell-free LANA-H2A/H2B peptide, fluorescence polarization; inhibition, % (concentration not given with the values); 320,000 compounds, 0.6% hits; AID 2629, 2010; in the data active means inhibition mostly above about 10%, no sharp cut-off; inactive means mostly below about 6.7%
MEX-5 binding = MEX-5 zinc finger RNA-binding disruptors – biochemical, C. elegans, fluorescence polarization, MLPCN library, primary screen; Zinc finger protein mex-5 (Caenorhabditis elegans), Q9XUB2; MEX-5/FITC-TCR2 RNA binding; hits give low values; activity score (negative = inhibition of binding), % at 10 µM; 300,000 compounds, 0.38% hits;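 active means inhibition past about -25% in most replicates, and total fluorescence under double the plate's negative control median, limit read from the data; inconclusive means replicates evenly split on the limit, or fluorescence at least double controls; inactive means too little inhibition in most replicates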;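 further: 0% = DMSO and -100% = 5 µM competing unlabeled TCR2 RNA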
Numbers without * were called inactive; ? = inconclusive; nt = no result given; ! = repeats disagree. A selection: hits, their analogues and other compounds. The true share with any hit is near 2.4%.

SMILES	EBV gp42 inh	Runt-CBFb FRET	Runt-SMMHC FRET	RanGTP-Imp inh	LANA-H2B inh	MEX-5 binding
CCOC(=O)c1c(/N=C/c2c(O)n(-c3ccc(F)cc3)c(=S)[nH]c2=O)sc2c1CCCC2	56*	6	7	1	-1	1
CCC(CO)NC(=O)C1C=C2c3cccc4[nH]cc(c34)CC2N(C)C1 (stereo unspecified)	22	-39	-12	-2	9	-15
Cn1c(O)c(/C=C/C=Nc2ccccc2)c(=O)n(C)c1=O	-210	35	69*	33*	-5	32
CCCCC(=O)N/N=C/c1c(O)n(CCc2ccccc2)c(=O)[nH]c1=O	-13	1	0	2	6	-3
CC[C@@H](CO)NC(=O)[C@@H]1C=C2c3cccc4c3c(cn4C)C[C@H]2N(C)C1	53*!	-5	-29	-12	10	-31*
C=CCN1C(=O)/C(=C/c2cc(C)n(-c3cccnc3)c2C)C(=O)NC1=S	-4	2	-8	-3	5	-11
Cn1cccc1/C=C1\C(=O)NC(=O)N(Cc2ccco2)C1=O	4	33	14	0	nt	-7
CCCCn1c(O)c(C(=O)/C=C/c2ccc3c(c2)OCO3)c(=O)[nH]c1=O	-31	-2	3	0	5	-36*
CCC(C)N1C(=O)NC(=O)C2(Cc3cc(C)ccc3N(C)C2)C1=O (stereo unspecified)	-18	1	5	3	-11	-1
COC(=O)C1=C(c2ccc(C(C)=O)cc2)C[C@@H]2CC[C@H]1N2C(=O)NCCOc1ccccc1Cl	nt	nt	nt	nt	-2	nt
CC(=O)c1c(C)n(CC2CCCO2)c2ccc(O)cc12 (stereo unspecified)	-11	0	-1	0	8	-5
O=S(=O)(c1ccc(Cl)cc1)N1CN2CCN(C2)C1	-5	1	-3	1	-5	-1
Nc1c(C(=O)NCC2CCCO2)c2nc3ccccc3nc2n1Cc1ccco1 (stereo unspecified)	-4	36	81*	64*	5	-1
CCOC(=O)c1c(/N=C/c2c(O)n(-c3ccccc3F)c(=S)[nH]c2=O)sc2c1CCCC2	130*	30	17	?	9	-9
CC(C(=O)c1c[nH]c2ccccc12)N1CCN(C(=O)c2ccco2)CC1 (stereo unspecified)	-13	1	2	1	-2	2
COc1ccc(Cn2c(N)c(C(=O)NCc3ccco3)c3nc4ccccc4nc32)cc1OC	nt	17	57*	nt	-8	nt
Nc1c(C(=O)NCc2ccco2)c2nc3ccccc3nc2n1CCN1CCCCC1	-3	8	63	71*	-5	-4
COc1cc2nc(N3CCN(C(=O)c4ccco4)CC3)nc(N)c2cc1OC	-6	0	-1	25*!	-13	0
Nc1c(C(=O)NC2CCCC2)c2nc3ccccc3nc2n1CC1CCCO1 (stereo unspecified)	-1	22	82*	97*	-3	-5
C[N+](C)(C)CCc1ccc(O)cc1	-41	-4	10	?	11*	-2
COc1ccccc1-n1c(O)c(/C=C2\C=Nc3ccccc32)c(=O)[nH]c1=O	nt	nt	nt	1	-7	-35*
COC(=O)C1C=C2c3cccc4[nH]cc(c34)CC2N(C)C1 (stereo unspecified)	114*	-60	-134	nt	nt	nt
C=CCNC(=O)c1c(N)n(CCN2CCOCC2)c2nc3ccccc3nc12	18	81*	44	80*	-1	-5
CC(C)OC(=O)c1c(N)n(Cc2ccco2)c2nc3ccccc3nc12	20	nt	nt	?	-8	-9
CCN1CCN(S(=O)(=O)c2ccc(Cl)c(C(=O)Nc3ccc(C(=O)N(CC)CC)cc3)c2)CC1	nt	nt	nt	?	-3	-2
SMILES	EBV gp42 inh	Runt-CBFb FRET	Runt-SMMHC FRET	RanGTP-Imp inh	LANA-H2B inh	MEX-5 binding
O=C(COC(=O)Cc1ccccc1)Nc1nnc(-c2ccccc2)o1	nt	nt	nt	7	0	-1
CCOC(=O)c1ccc(NC(=O)c2c(O)[nH]c(=O)[nH]c2=O)cc1	77*	-274	-29	5	0	-4
Cc1ccc(N2C(=O)NC(=O)/C(=C\c3cc(C)n(-c4ccc(C(=O)O)cc4)c3C)C2=O)cc1	nt	nt	nt	8	0	-35*
CC(C)CNC(=O)c1c(N)n(Cc2ccco2)c2nc3ccccc3nc12	12	79*	nt	-1	-2	-1
COC(=O)C1=C(c2cccc(OC)c2OC)C[C@@H]2CC[C@H]1N2C(=O)NCc1cccc2ccccc12	nt	nt	nt	3	4	-1
Cc1cccc(NC(=S)N2CC3CC(C2)c2cccc(=O)n2C3)c1C (stereo unspecified)	-17	0	-1	0	-4	-3
CCOC(=O)c1c(C)[nH]c(C)c1C(=O)C(Cc1ccccc1)N(C)C (stereo unspecified)	nt	nt	nt	-1	-4	0
CNc1ccc2nc3ccccc3[n+](C)c2c1	nt	nt	nt	3	6	-42*
Cc1cc(C=C2C(=O)NC(=O)NC2=O)c(C)n1-c1cccnc1	0	1	-2	5	-1	-71*
CC(C)C[C@H]1C(=O)N2CCC[C@H]2[C@]2(O)O[C@](NC(=O)[C@@H]3C=C4c5cccc6[nH]cc(c56)C[C@H]4N(C)C3)(C(C)C)C(=O)N12	nt	nt	nt	nt	8	nt
Cc1ccc2c(c1)N(C(=O)CCC(=O)N1CCC3(CC1)OCCO3)CCO2	nt	nt	nt	1	-5	0
CCCCn1c(=O)c(C(=O)NCc2ccco2)c(O)c2ccccc21	-16	-4	3	-3	1	-1
N#CC12CNCC1CN=N2 (stereo unspecified)	-23	-1	1	-3	18*	-2
Cc1c(C(=O)Nc2ccccc2)cc(-c2ccccc2)n1CCCN1CCOCC1	-1	0	-1	5	-3	-3
CC1CN=C(NCc2ccccc2)S1 (stereo unspecified)	-16	0	1	1	-1	0
